In one experiment the test system is L1210. In words: Ability to reduce the cell count to 50% in L1210 culture cells. It counts as functional. As to conditions: Mus musculus, read-out: ID50 (the source's name). The gist of the method: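 L1210 cells in exponential growth in RPMI 1640 with 2 mM glutamine, penicillin/streptomycin and 10% FCS, 37 °C, 5% CO2. Drugs dissolved in distilled water were added to cells at 0.8 × 10^5 cells/mL for 48 h, then cells were counted. ID50 is the concentration halving cell proliferation versus controls, from regression of dose-response data; mean of two independent experiments.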

The next experiment has as its system Calf thymus DNA. In words: Apparent DNA affinity constant. The class given is nucleic-acid assay. As to conditions: Bos taurus. The gist of the method:
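Apparent DNA affinity constant was measured by competition with ethidium bromide. Buffer was 20 mM Na2HPO4/NaH2PO4, 0.1 M NaCl, 1 mM EDTA, pH 7.4, with calf thymus DNA at 10 μg/mL. Values are given in 10^6 M⁻¹.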

In experiment [1] the test system is Mus musculus. In words: Antitumor activity against P388 leukemia in mice at a dose of 10 mg/kg administered intraperitoneally for 5 days. It counts as functional. The essentials: (§1)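 CDF1 hybrid male or female mice, 10 per group, were inoculated ip with 10^6 viable P388 cells on day 0. Drugs in distilled water were given ip (0.1 mL/10 g body weight) daily D1-5. Vehicle, 5-fluorouracil and BD 84 were given the same way. T/C = median survival day of treated / controls × 100; T/C > 128% was significant; cures counted at D60.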

Experiment [2] has as its system Mus musculus. In words: Antitumor activity against P388 leukemia in mice at a dose of 5 mg/kg administered intraperitoneally for 5 days. The class given is functional. The essentials: (§2)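 CDF1 hybrid male or female mice, 10 per group, were inoculated ip on day 0 with 10^6 viable P388 leukemia cells. Drug in distilled water was given ip (0.1 mL/10 g body weight) daily on days 1-5, with vehicle, 5-fluorouracil and BD 84 controls given the same way. T/C = median survival of treated/controls × 100; T/C > 128% counted as significant.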

For experiment [3], the system named is Mus musculus. In words: Antitumor activity against P388 leukemia in mice at a dose of 12 mg/kg administered intraperitoneally for 5 days. As to conditions: route intraperitoneal. The class given is functional. The gist of the method:
as §1

Experiment [4] concerns Mus musculus. In words: Antitumor activity against P388 leukemia in mice at a dose of 24 mg/kg administered intraperitoneally for 5 days. The class given is functional. As to conditions: route intraperitoneal. The essentials: as §2
Experiment [5] deals with Mus musculus. In words: Antitumor activity against P388 leukemia in mice at a dose of 6 mg/kg administered intraperitoneally for 5 days. It counts as functional. As to conditions: route intraperitoneal. The essentials:
as §2

Experiment [6] deals with Mus musculus. In words: Antitumor activity against P388 leukemia in mice at a dose of 50 mg/kg administered intraperitoneally for 5 days. It counts as functional, organism-based. Also noted: dose 50 mg/kg. The essentials: as §2
Experiment [7] has as its system Mus musculus. In words: Antitumor activity against P388 leukemia in mice at a dose of 20 mg/kg administered intraperitoneally for 5 days. It counts as functional. As to conditions: route intraperitoneal. The gist of the method:
as §1

Experiment [8] concerns Mus musculus. In words: Antitumor activity against P388 leukemia in mice at a dose of 40 mg/kg administered intraperitoneally for 5 days. The class given is functional. As to conditions: route intraperitoneal. The essentials:
as §2

Experiment [9] relates to Mus musculus. In words: Antitumor activity against P388 leukemia in mice at a dose of 80 mg/kg administered intraperitoneally for 5 days. The class given is functional, organism-based. Also noted: dose 80 mg/kg. The gist of the method:
as §2

The T/C is the ratio of treated to control.

Molecules are shown by their SMILES. pIC50: −log10 of the molar value. The source made the active and inactive calls. The rule behind the calls is not given here.

In the case of `CCN(CC)CCNc1ncc(C)c2c1c1cc(OC)ccc1n2C`, the pIC50 in the experiment with L1210 is 5.92. Moreover, in the experiment on Calf thymus DNA, the K aff worked out at 80000 M⁻¹.
On the same counts, the results for `CCN(CC)CCCCNc1ncc(C)c2c1c1cc(O)ccc1n2C` are 6.51 and 350000 M⁻¹.
`CCN(CC)CC(O)CNc1ncc(C)c2c1c1cc(O)ccc1n2C` (centres undefined): the T/C result with Mus musculus [1] was “Toxic”. For the same compound, the T/C result with Mus musculus [2] was “inactive”. In addition, the pIC50 with L1210 is 7.22. The K aff with Calf thymus DNA stood at 230000 M⁻¹.
Turning to `COc1ccc2c(c1)c1c(NCCCN3CCCC3)ncc(C)c1n2C`, the pIC50 in the experiment with L1210 was 6.30. Moreover, the K aff with Calf thymus DNA was determined as 300000 M⁻¹.
Consider `Cc1cnc(NCCCN(C)C)c2c3ccccc3n(C)c12`, for which the T/C in the experiment with Mus musculus [3] is 114%; with Mus musculus [4], 131%; in the experiment with Mus musculus [5] it was 107%; in the experiment on Mus musculus [6], “Toxic”. Moreover, the pIC50 in the experiment with L1210 is 6.46. Moreover, in the experiment with Calf thymus DNA, the K aff is 150000 M⁻¹.
Consider `Cc1c[nH]c(NCCCN(C)C)c2c3ccccc3nc1-2`, for which the T/C is 129% with Mus musculus [1] (route intraperitoneal) and “Toxic” in the experiment with Mus musculus [6]. For the same compound, the pIC50 in the experiment with L1210 was 6.80. Besides, the K aff in the experiment on Calf thymus DNA worked out at 130000 M⁻¹.
In the case of `Cc1cnc(NCCCN2CCCC2)c2c3cc(O)ccc3n(C)c12`, in the experiment with L1210, the pIC50 is 7.30. Besides, the K aff in the experiment with Calf thymus DNA was found to be 370000 M⁻¹.
For `CCN(CC)CCCNc1ncc(C)c2c1c1cc(OC)ccc1n2C`, the T/C in the experiment on Mus musculus [1] (route intraperitoneal) is 115%; in the experiment with Mus musculus [7] it was 125%; with Mus musculus [8], 115%; in the experiment on Mus musculus [2] (route intraperitoneal), 107%; in the experiment on Mus musculus [9] it was “Toxic”. For the same compound, the pIC50 with L1210 was 7.00. Besides, in the experiment on Calf thymus DNA, the K aff turned out to be 250000 M⁻¹.

The record behind these values is ChEMBL document CHEMBL1124035, “1-Amino-substituted 4-methyl-5H-pyrido[4,3-b]indoles (gamma-carbolines) as tricyclic analogues of ellipticines: a new class of antineoplastic agents” (1988).
